# Assay results taken from ChEMBL document CHEMBL4049439, “Synthesis and Characterization of Tetrahydropyran-Based Bacterial Topoisomerase Inhibitors with Antibacterial Activity against Gram-Negative Bacteria” (J Med Chem, 2017).
# What was measured:
# [1] = Inhibition of wild-type Acinetobacter baumannii DNA topoisomerase-4 mediated supercoiled pBR322 DNA relaxation by ethidium bromide based agarose gel electrophoresis
# Acinetobacter baumannii = assay: Antibacterial activity against fluoroquinolone-resistant Acinetobacter baumannii T6474 by CLSI broth microdilution method; assay type: functional
# [2] = Inhibition of wild-type Acinetobacter baumannii DNA gyrase supercoiling activity using relaxed pBR322 DNA as substrate by ethidium bromide based agarose gel electrophoresis
# [3] = Inhibition of wild-type Pseudomonas aeruginosa DNA gyrase supercoiling activity using relaxed pBR322 DNA as substrate by ethidium bromide based agarose gel electrophoresis
# [4] = Inhibition of wild-type Pseudomonas aeruginosa DNA topoisomerase-4 mediated supercoiled pBR322 DNA relaxation by ethidium bromide based agarose gel electrophoresis
# [5] = Lipophilicity, log D of the compound at pH 7.4; assay type: physicochemical; details: buffer
# Escherichia coli [6] = assay: Antibacterial activity against wild-type Escherichia coli MG1655 by CLSI broth microdilution method; assay type: functional; details: K-12 substr. MG1655
# Summary of the method: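 MIC (μg/mL) determined on wild-type E. coli MG1655, the parent of isogenic strains with truncated LPS or deleted TolC or AcrAB efflux.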
# Escherichia coli [7] = assay: Antibacterial activity against Escherichia coli MG1655 harboring rfac deletion mutant by CLSI broth microdilution method; assay type: functional; details: K-12 substr. MG1655
# Summary of the method: (§1)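 MIC (μg/mL) measured against engineered derivatives of E. coli MG1655. ΔrfaC has truncated LPS (raised permeability). ΔtolC lacks the outer-membrane TolC efflux component. ΔacrAB lacks the AcrAB efflux system of the cytoplasmic membrane.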
# Escherichia coli [8] = assay: Ratio of MIC for wild-type Escherichia coli MG1655 to MIC for Escherichia coli MG1655 harboring rfac deletion mutant; assay type: functional, K-12 substr. MG1655
# Summary of the method: (§2)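 Fold change in MIC for each MG1655 derivative (ΔacrAB, ΔrfaC, ΔtolC) relative to the MIC measured on wild-type E. coli MG1655, with both MICs in μg/mL.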
# Escherichia coli [9] = assay: Antibacterial activity against Escherichia coli MG1655 harboring tolC deletion mutant by CLSI broth microdilution method; assay type: functional; details: K-12 substr. MG1655; summary of the method: as §1
# Escherichia coli [10] = assay: Ratio of MIC for wild-type Escherichia coli MG1655 to MIC for Escherichia coli MG1655 harboring tolC deletion mutant; assay type: functional, K-12 substr. MG1655; summary of the method: as §2
# Escherichia coli [11] = assay: Antibacterial activity against Escherichia coli MG1655 harboring AcrAB deletion mutant by CLSI broth microdilution method; assay type: functional; details: K-12 substr. MG1655; summary of the method: as §1
# Escherichia coli [12] = assay: Ratio of MIC for wild-type Escherichia coli MG1655 to MIC for Escherichia coli MG1655 harboring AcrAB deletion mutant; assay type: functional, K-12 substr. MG1655; summary of the method: as §2
# Rattus norvegicus [13] = assay: Dose normalized AUC in Wistar rat at 1 mg/kg, iv by LC-MS/MS analysis; assay type: ADME, organism-based; details: in vivo
# [14] = Fraction unbound in Wistar rat plasma at 1 mg/kg, iv by rapid equilibrium dialysis; assay type: ADME, organism-based
# Summary of the method: (§3)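 Rats dosed iv at 10 mg/kg or 1 mg/kg. Dose-normalized AUC (μg·h/(mL·dose)) and its unbound counterpart derived via fraction unbound. Clearance, unbound clearance, Vdss and half-life also derived.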
# Rattus norvegicus [15] = assay: Dose normalized unbound AUC in Wistar rat at 1 mg/kg, iv by LC-MS/MS analysis; assay type: ADME, organism-based; details: in vivo; summary of the method: as §3
# [16] = Clearance in Wistar rat at 1 mg/kg, iv by LC-MS/MS analysis; assay type: ADME, organism-based; details: in vivo; summary of the method: as §3
# Rattus norvegicus [17] = assay: Unbound clearance in Wistar rat at 1 mg/kg, iv by LC-MS/MS analysis; assay type: ADME, organism-based; details: in vivo; summary of the method: as §3
# [18] = Volume of distribution at steady state in Wistar rat at 1 mg/kg, iv by LC-MS/MS analysis; assay type: ADME, organism-based; details: in vivo, read-out: Vdss
# Summary of the method: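 Rats received a single intravenous dose of 10 or 1 mg/kg depending on the compound. Clearance, unbound clearance, Vdss, terminal half-life and dose-normalized AUC were derived from plasma exposure, with unbound fraction (fu) reported for this species.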
# [19] = Terminal half-life in Wistar rat at 1 mg/kg, iv by LC-MS/MS analysis; assay type: ADME, organism-based; details: in vivo, read-out: beta t1/2 (converted); summary of the method: as §3
# [20] = Inhibition of wild-type Escherichia coli DNA topoisomerase-4 mediated supercoiled pBR322 DNA relaxation by ethidium bromide based agarose gel electrophoresis
# Staphylococcus aureus = assay: Antibacterial activity against Staphylococcus aureus ATCC 29213 by CLSI broth microdilution method; assay type: functional
# Escherichia coli [21] = assay: Antibacterial activity against wild-type Escherichia coli ATCC 25922 by CLSI broth microdilution method; assay type: functional
# Pseudomonas aeruginosa = assay: Antibacterial activity against Pseudomonas aeruginosa ATCC 27853 by CLSI broth microdilution method; assay type: functional
# [22] = Inhibition of wild-type Escherichia coli DNA gyrase supercoiling activity using relaxed pBR322 DNA as substrate by ethidium bromide based agarose gel electrophoresis
# hERG (KCNH2) [23] = target: T1, hERG (KCNH2) (Homo sapiens, UniProt Q12809); assay: Inhibition of human ERG assessed as reduction of K+ current at 30 uM
# T1 sequence (Q12809 whole entry): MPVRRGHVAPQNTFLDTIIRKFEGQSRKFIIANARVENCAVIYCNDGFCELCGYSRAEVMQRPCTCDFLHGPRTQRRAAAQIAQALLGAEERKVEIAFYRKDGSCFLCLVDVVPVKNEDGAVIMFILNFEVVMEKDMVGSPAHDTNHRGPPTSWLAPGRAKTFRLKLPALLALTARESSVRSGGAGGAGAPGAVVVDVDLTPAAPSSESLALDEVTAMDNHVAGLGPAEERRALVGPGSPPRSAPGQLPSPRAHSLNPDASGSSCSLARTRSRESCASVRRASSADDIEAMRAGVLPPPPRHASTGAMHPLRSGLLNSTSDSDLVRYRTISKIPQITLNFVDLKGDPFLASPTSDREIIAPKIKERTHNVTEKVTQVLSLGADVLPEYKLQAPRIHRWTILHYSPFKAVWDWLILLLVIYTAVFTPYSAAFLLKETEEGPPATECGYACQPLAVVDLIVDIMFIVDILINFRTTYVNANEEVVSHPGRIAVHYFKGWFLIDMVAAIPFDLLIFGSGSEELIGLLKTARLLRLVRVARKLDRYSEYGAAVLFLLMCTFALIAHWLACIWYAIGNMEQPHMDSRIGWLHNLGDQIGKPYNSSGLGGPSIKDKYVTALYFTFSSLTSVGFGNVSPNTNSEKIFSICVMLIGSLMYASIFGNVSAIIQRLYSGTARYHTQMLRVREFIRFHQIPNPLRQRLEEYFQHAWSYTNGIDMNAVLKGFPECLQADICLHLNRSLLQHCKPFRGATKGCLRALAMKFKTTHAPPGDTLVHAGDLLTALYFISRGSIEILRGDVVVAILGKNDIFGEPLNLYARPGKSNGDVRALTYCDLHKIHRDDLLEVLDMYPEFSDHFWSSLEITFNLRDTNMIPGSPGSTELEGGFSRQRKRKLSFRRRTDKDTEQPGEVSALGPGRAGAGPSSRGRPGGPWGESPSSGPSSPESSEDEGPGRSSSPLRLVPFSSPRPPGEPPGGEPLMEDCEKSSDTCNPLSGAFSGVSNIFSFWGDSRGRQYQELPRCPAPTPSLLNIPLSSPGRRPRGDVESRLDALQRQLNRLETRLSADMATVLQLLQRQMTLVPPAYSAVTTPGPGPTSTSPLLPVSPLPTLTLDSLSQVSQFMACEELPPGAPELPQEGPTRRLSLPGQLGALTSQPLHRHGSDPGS
# Summary of the method: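 hERG K+ channel current reduction measured at 30 μM compound concentration.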
# [24] = target: Voltage-gated inwardly rectifying potassium channel KCNH2 (Homo sapiens, UniProt Q12809); assay: (§4) Inhibition of human ERG assessed as reduction of K+ current
# Sequence of Voltage-gated inwardly rectifying potassium channel KCNH2 (Q12809 whole entry): as above
# hERG (KCNH2) [25] = target: T1, hERG (KCNH2); assay: as §4; details: human
# [26] = Cardiotoxicity against human induced pluripotent stem cell-derived cardiomyocytes assessed as free drug concentration causing inhibition of spontaneous rhythm after 5 to 60 mins by Fluo-4 dye based fluorescence assay; assay type: toxicity; details: cardiac muscle cell
# Summary of the method: (§5)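 Spontaneous beating rhythm of human iPSC-derived cardiomyocytes monitored. Reported value is the lowest active concentration, free or total. Free/total conversion corrected for 20% serum in the test solution.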
# [27] = Cardiotoxicity against human induced pluripotent stem cell-derived cardiomyocytes assessed as total drug concentration causing effect on spontaneous rhythm after 5 to 60 mins by Fluo-4 dye based fluorescence assay; assay type: toxicity; details: cardiac muscle cell; summary of the method: as §5
# Cavia porcellus [28] = assay: Cardiotoxicity in Dunkin-Hartley guinea pig assessed as free plasma concentration causing effect on QT interval administered as iv at 3 mg/kg for first 20 mins of infusion followed by 10 mg/kg for second 20 mins of infusion followed by 30 mg/kg for third 20 mins of infusion by LC-MS/MS analysis; assay type: toxicity, organism-based; details: in vivo
# Summary of the method: (§6)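 Anesthetized guinea pigs received 3, 10 and 30 mg/kg iv over three consecutive 20 min periods. MAP, HR and ECG intervals (PR, QRS, RR, QT) recorded continuously. Blood drawn at the end of each period for drug levels. Value is the lowest plasma concentration differing from vehicle-treated animals. Free level uses unbound fraction from rapid equilibrium dialysis of guinea pig plasma.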
# Cavia porcellus [29] = assay: Cardiotoxicity in Dunkin-Hartley guinea pig assessed as free plasma concentration causing effect on heart rate administered as iv at 3 mg/kg for first 20 mins of infusion followed by 10 mg/kg for second 20 mins of infusion followed by 30 mg/kg for third 20 mins of infusion by LC-MS/MS analysis; assay type: toxicity, organism-based; details: in vivo; summary of the method: as §6
# Cavia porcellus [30] = assay: Cardiotoxicity in Dunkin-Hartley guinea pig assessed as free plasma concentration causing effect on mean arterial pressure administered as iv at 3 mg/kg for first 20 mins of infusion followed by 10 mg/kg for second 20 mins of infusion followed by 30 mg/kg for third 20 mins of infusion by LC-MS/MS analysis; assay type: toxicity, organism-based; details: in vivo; summary of the method: as §6
# Cavia porcellus [31] = assay: Cardiotoxicity in Dunkin-Hartley guinea pig assessed as free plasma concentration causing effect on QRS interval administered as iv at 3 mg/kg for first 20 mins of infusion followed by 10 mg/kg for second 20 mins of infusion followed by 30 mg/kg for third 20 mins of infusion by LC-MS/MS analysis; assay type: toxicity, organism-based; details: in vivo; summary of the method: as §6
# Cavia porcellus [32] = assay: Cardiotoxicity in Dunkin-Hartley guinea pig assessed as free plasma concentration causing effect on PR interval administered as iv at 3 mg/kg for first 20 mins of infusion followed by 10 mg/kg for second 20 mins of infusion followed by 30 mg/kg for third 20 mins of infusion by LC-MS/MS analysis; assay type: toxicity, organism-based; details: in vivo; summary of the method: as §6
# [33] = Fraction unbound in Dunkin-Hartley guinea pig plasma administered as iv at 3 mg/kg for first 20 mins of infusion followed by 10 mg/kg for second 20 mins of infusion followed by 30 mg/kg for third 20 mins of infusion by rapid equilibrium dialysis; assay type: ADME, organism-based, Cavia porcellus
SMILES,IC50 [1] [nM],MIC (Acinetobacter baumannii) [µg/mL],IC50 [2] [nM],IC50 [3] [nM],IC50 [4] [nM],logD [5],AUC/dose (Rattus norvegicus [13]) [ng·h/mL],fraction unbound [14],fAUC/dose (Rattus norvegicus [15]) [µg·h/mL],clearance [16] [mL/min/kg],CL free (Rattus norvegicus [17]) [mL/min/kg],Vd [18] [L/kg],half-life [19] [h],other results
COc1ccc2ncc(F)c(C[C@H](O)[C@@H]3CC[C@@H](NCc4ccc5c(n4)NC(=O)CO5)CO3)c2n1,125,0.125,125,125,125,2,457,0.086,39,37,430,2.5,1.3,MIC (Escherichia coli [6]): 0.5 µg/mL; MIC (Escherichia coli [7]): 0.031 µg/mL; Ratio (Escherichia coli [8]): 16; MIC (Escherichia coli [9]): 0.004 µg/mL; Ratio (Escherichia coli [10]): 100; MIC (Escherichia coli [11]): 0.004 µg/mL; Ratio (Escherichia coli [12]): 100
COc1ccc2ccc(=O)n(C[C@H](O)[C@@H]3CC[C@@H](NCc4ccc5c(n4)NC(=O)CO5)CO3)c2n1,125,≤ 0.03,125,125,30,2,378,0.167,63,44,263,2.5,1,IC50 [20]: 30 nM; MIC (Staphylococcus aureus): ≤ 0.03 µg/mL; MIC (Escherichia coli [21]): 0.5 µg/mL; MIC (Pseudomonas aeruginosa): 8 µg/mL; IC50 [22]: 125 nM; inhibition at 30 µM (hERG (KCNH2) [23]): 71%; IC50 [24]: 15000 nM; IC20 (hERG (KCNH2) [25]): 3700 nM; Drug uptake(free) [26]: 0.86 µM; Drug uptake [27]: 1.4 µM; Cp(f) (Cavia porcellus [28]): 1.5 µM; Cp(f) (Cavia porcellus [29]): 6 µM; Cp(f) (Cavia porcellus [30]): 21 µM; Cp(f) (Cavia porcellus [31]): 21 µM; Cp(f) (Cavia porcellus [32]): > 21 µM; fraction unbound at 20 min [33]: 0.43
